From ChEMBL document CHEMBL1139657, “Isothiazoloquinolones containing functionalized aromatic hydrocarbons at the 7-position: synthesis and in vitro activity of a series of potent antibacterial agents with diminished cytotoxicity in human cells” (Bioorg Med Chem Lett, 2006)
pIC50: −log10 of the molar value. Converted amounts (≈) assume the structure as drawn.

Legend:
Escherichia coli = assay: Antimicrobial activity against Escherichia coli ATCC 25922; format: functional
Summary of the method: (§1)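 MIC taken as lowest concentration giving no visible bacterial growth after incubation at 37 °C for 18–24 h.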

Staphylococcus aureus [1] = assay: Antimicrobial activity against Staphylococcus aureus ATCC 29213; format: functional; summary of the method: as §1
[2] = target: DNA topoisomerase 4 subunit A (Staphylococcus aureus, UniProt P0C1U9); assay: Inhibitory activity against wild type Staphylococcus aureus topoisomerase 4
Chain of DNA topoisomerase 4 subunit A (P0C1U9 whole entry): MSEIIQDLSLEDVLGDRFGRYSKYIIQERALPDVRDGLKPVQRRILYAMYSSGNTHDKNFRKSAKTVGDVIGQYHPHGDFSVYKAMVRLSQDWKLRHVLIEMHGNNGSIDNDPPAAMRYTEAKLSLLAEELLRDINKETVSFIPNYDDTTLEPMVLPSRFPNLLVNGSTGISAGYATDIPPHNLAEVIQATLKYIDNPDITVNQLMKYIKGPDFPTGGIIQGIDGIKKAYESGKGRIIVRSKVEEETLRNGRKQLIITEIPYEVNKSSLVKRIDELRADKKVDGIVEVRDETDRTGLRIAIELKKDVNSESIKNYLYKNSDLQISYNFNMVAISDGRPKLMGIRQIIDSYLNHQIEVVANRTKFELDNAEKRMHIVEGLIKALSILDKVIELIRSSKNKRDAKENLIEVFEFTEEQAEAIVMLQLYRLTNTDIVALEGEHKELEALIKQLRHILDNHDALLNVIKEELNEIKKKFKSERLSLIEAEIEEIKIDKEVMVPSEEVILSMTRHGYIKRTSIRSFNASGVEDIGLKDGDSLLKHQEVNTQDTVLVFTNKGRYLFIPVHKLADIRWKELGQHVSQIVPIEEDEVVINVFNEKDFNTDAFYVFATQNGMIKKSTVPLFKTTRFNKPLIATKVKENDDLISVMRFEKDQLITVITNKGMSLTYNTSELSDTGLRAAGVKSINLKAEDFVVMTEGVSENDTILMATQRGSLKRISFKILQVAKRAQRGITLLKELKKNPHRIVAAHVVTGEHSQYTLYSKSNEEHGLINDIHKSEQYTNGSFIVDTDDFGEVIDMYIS

DNA gyrase = DNA gyrase (Escherichia coli, UniProt P0AES4+P0AES6); assay: Inhibitory activity against wild type Escherichia coli gyrase; format: protein-complex assay
Staphylococcus aureus [3] = assay: Antimicrobial activity against methicillin-resistant Staphylococcus aureus 700699; format: functional
Summary of the method: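 MIC taken as the lowest compound concentration preventing visible bacterial growth after incubation at 37 °C for 18–24 h.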

HEp-2 = assay: Cytotoxicity against human Hep2 laryngeal carcinoma cell line; format: functional
[4] = target: DNA topoisomerase II (Homo sapiens) (UniProt P11388+Q02880); assay: Inhibitory activity against human topoisomerase 2; format: protein assay

Structure (SMILES) | MIC (Escherichia coli) [µg/mL] | MIC (Staphylococcus aureus [1]) [µg/mL] | pIC50 [2] | pIC50 (DNA gyrase) | MIC (Staphylococcus aureus [3]) [µg/mL] | CC50 (HEp-2) [µM] | EC2 [4] [µM]
COc1c(N2CCNC(C)C2)c(F)cc2c(=O)c(C(=O)O)cn(C3CC3)c12 (stereo not given) [GATIFLOXACIN] | 0.015 (≈ 0.04 µM) | 0.125 (≈ 0.333 µM) | 5.92 | 6.30 | 8 (≈ 21.3 µM) | 67 | 
O=c1[nH]sc2c1c(=O)c1cc(F)c(-c3cccc(C4CCCCN4)c3)cc1n2C1CC1 (stereo not given) | 0.125 (≈ 0.287 µM) | 0.06 (≈ 0.138 µM) | 5.57 | 6.15 | 8 (≈ 18.4 µM) | 4 | 
Nc1ccc(-c2cc3c(cc2F)c(=O)c2c(=O)[nH]sc2n3C2CC2)cc1 | 0.06 (≈ 0.163 µM) | 0.004 (≈ 0.0109 µM) | 4.92 | 6.52 | 0.5 (≈ 1.36 µM) | 34 | 
CN(C)c1cccc(-c2cc3c(cc2F)c(=O)c2c(=O)[nH]sc2n3C2CC2)c1 | 2 (≈ 5.06 µM) | 0.06 (≈ 0.152 µM) |  |  | 32 (≈ 80.9 µM) | > 100 | 
NC(=O)c1cccc(-c2cc3c(cc2F)c(=O)c2c(=O)[nH]sc2n3C2CC2)c1 | 0.125 (≈ 0.316 µM) | 0.008 (≈ 0.0202 µM) |  |  | 2 (≈ 5.06 µM) |  | 
Cc1ccc(-c2cc3c(cc2F)c(=O)c2c(=O)[nH]sc2n3C2CC2)cc1N | 0.125 (≈ 0.328 µM) | 0.008 (≈ 0.021 µM) |  |  | 2 (≈ 5.24 µM) | 18 | 
O=c1[nH]sc2c1c(=O)c1cc(F)c(-c3ccc(CO)cc3)cc1n2C1CC1 | 0.06 (≈ 0.157 µM) | 0.004 (≈ 0.0105 µM) | 4.39 | 6.05 | 4 (≈ 10.5 µM) | 25 | 
CN(C)c1ccc(-c2cc3c(cc2F)c(=O)c2c(=O)[nH]sc2n3C2CC2)cc1 | 0.5 (≈ 1.26 µM) | 0.001 (≈ 0.00253 µM) |  |  | 4 (≈ 10.1 µM) | 51 | 
COc1ccccc1-c1cc2c(cc1F)c(=O)c1c(=O)[nH]sc1n2C1CC1 | 2 (≈ 5.23 µM) | 0.125 (≈ 0.327 µM) |  |  | 32 (≈ 83.7 µM) | > 84 | 
O=c1[nH]sc2c1c(=O)c1cc(F)c(N3CCNCC3)cc1n2C1CC1 | 0.004 (≈ 0.0111 µM) | 0.05 (≈ 0.139 µM) | 6.30 | 7.00 | 4 (≈ 11.1 µM) | 7 | 20
N#Cc1cccc(-c2cc3c(cc2F)c(=O)c2c(=O)[nH]sc2n3C2CC2)c1 | 0.03 (≈ 0.0795 µM) | 0.001 (≈ 0.00265 µM) |  |  | 0.125 (≈ 0.331 µM) | > 100 | 
NCc1ccc(-c2cc3c(cc2F)c(=O)c2c(=O)[nH]sc2n3C2CC2)cc1 | 0.015 (≈ 0.0393 µM) | 0.03 (≈ 0.0787 µM) | 5.82 | 7.00 | 8 (≈ 21 µM) | 4 | 
O=c1[nH]sc2c1c(=O)c1cc(F)c(-c3ccccc3)cc1n2C1CC1 | 0.06 (≈ 0.17 µM) | 0.004 (≈ 0.0114 µM) |  |  | 16 (≈ 45.4 µM) | > 100 | 
N#Cc1ccccc1-c1cc2c(cc1F)c(=O)c1c(=O)[nH]sc1n2C1CC1 | 2 (≈ 5.3 µM) | 0.125 (≈ 0.331 µM) |  |  | > 64 | > 85 | 
NCCc1ccc(-c2cc3c(cc2F)c(=O)c2c(=O)[nH]sc2n3C2CC2)cc1 | 0.06 (≈ 0.152 µM) | 0.02 (≈ 0.0506 µM) |  |  | > 64 | 11 | 
O=C(O)c1cn(C2CC2)c2cc(N3CCNCC3)c(F)cc2c1=O [CIPROFLOXACIN] |  | 0.25 (≈ 0.754 µM) |  |  | 32 (≈ 96.6 µM) | > 100 | 
COc1cccc(-c2cc3c(cc2F)c(=O)c2c(=O)[nH]sc2n3C2CC2)c1 | 0.125 (≈ 0.327 µM) | 0.004 (≈ 0.0105 µM) |  |  | 2 (≈ 5.23 µM) | 26 | 
N#Cc1ccc(-c2cc3c(cc2F)c(=O)c2c(=O)[nH]sc2n3C2CC2)cc1 | 1 (≈ 2.65 µM) | 0.03 (≈ 0.0795 µM) |  |  | 16 (≈ 42.4 µM) | > 100 | 
CC(=O)c1cccc(-c2cc3c(cc2F)c(=O)c2c(=O)[nH]sc2n3C2CC2)c1 | 0.125 (≈ 0.317 µM) | 0.004 (≈ 0.0101 µM) |  |  | 2 (≈ 5.07 µM) | > 100 | 

Structure (SMILES) | MIC (Escherichia coli) [µg/mL] | MIC (Staphylococcus aureus [1]) [µg/mL] | pIC50 [2] | pIC50 (DNA gyrase) | MIC (Staphylococcus aureus [3]) [µg/mL] | CC50 (HEp-2) [µM] | EC2 [4] [µM]
Nc1ccccc1-c1cc2c(cc1F)c(=O)c1c(=O)[nH]sc1n2C1CC1 | 0.125 (≈ 0.34 µM) | 0.03 (≈ 0.0817 µM) |  |  | 64 (≈ 174 µM) | 46 | 
NCC(=O)Nc1ccc(-c2cc3c(cc2F)c(=O)c2c(=O)[nH]sc2n3C2CC2)cc1 | 1 (≈ 2.36 µM) | 0.25 (≈ 0.589 µM) |  |  | 64 (≈ 151 µM) | > 75 | 
O=c1[nH]sc2c1c(=O)c1cc(F)c(-c3ccc(F)cc3)cc1n2C1CC1 | 0.25 (≈ 0.675 µM) | 0.03 (≈ 0.081 µM) |  |  | 32 (≈ 86.4 µM) | > 100 | 
O=c1[nH]sc2c1c(=O)c1cc(F)c(-c3ccc(O)cc3)cc1n2C1CC1 | 0.03 (≈ 0.0814 µM) | 0.004 (≈ 0.0109 µM) | 4.60 | 6.10 | 0.125 (≈ 0.339 µM) | 8 | 15
O=c1[nH]sc2c1c(=O)c1cc(F)c(-c3ccc(C4CCCCN4)cc3)cc1n2C1CC1 (stereo not given) | 0.25 (≈ 0.574 µM) | 0.125 (≈ 0.287 µM) | 5.59 | 6.00 | 4 (≈ 9.18 µM) | 4 | 
O=c1[nH]sc2c1c(=O)c1cc(F)c(-c3cccc(CO)c3)cc1n2C1CC1 | 0.125 (≈ 0.327 µM) | 0.008 (≈ 0.0209 µM) | 5.09 | 6.30 | 2 (≈ 5.23 µM) |  | 
COc1cc(-c2cc3c(cc2F)c(=O)c2c(=O)[nH]sc2n3C2CC2)ccc1O | 0.06 (≈ 0.151 µM) | 0.001 (≈ 0.00251 µM) |  |  | 0.125 (≈ 0.314 µM) | 4 | 
CC(=O)Nc1cccc(-c2cc3c(cc2F)c(=O)c2c(=O)[nH]sc2n3C2CC2)c1 | 0.125 (≈ 0.305 µM) | 0.004 (≈ 0.00977 µM) |  |  | 64 (≈ 156 µM) |  | 
Nc1cc(-c2cc3c(cc2F)c(=O)c2c(=O)[nH]sc2n3C2CC2)ccc1F | 0.125 (≈ 0.324 µM) | 0.008 (≈ 0.0208 µM) | 5.00 | 6.52 | 0.5 (≈ 1.3 µM) | 28 | 
Cc1cc(-c2cc3c(cc2F)c(=O)c2c(=O)[nH]sc2n3C2CC2)cc(C)c1O | 0.125 (≈ 0.315 µM) | 0.001 (≈ 0.00252 µM) |  |  | 2 (≈ 5.04 µM) |  | 
Nc1cccc(-c2cc3c(cc2F)c(=O)c2c(=O)[nH]sc2n3C2CC2)c1 | 0.004 (≈ 0.0109 µM) | 0.008 (≈ 0.0218 µM) | 5.00 | 5.51 | 8 (≈ 21.8 µM) | > 100 | 
N#CCc1ccc(-c2cc3c(cc2F)c(=O)c2c(=O)[nH]sc2n3C2CC2)cc1 | 0.02 (≈ 0.0511 µM) | 0.002 (≈ 0.00511 µM) |  |  | 0.5 (≈ 1.28 µM) | 84 | 
O=c1[nH]sc2c1c(=O)c1cc(F)c(-c3cccc(F)c3)cc1n2C1CC1 | 0.125 (≈ 0.337 µM) | 0.004 (≈ 0.0108 µM) | 5.14 | 6.00 | 1 (≈ 2.7 µM) | 96 | > 150
O=c1[nH]sc2c1c(=O)c1cc(F)c(-c3cccc(O)c3)cc1n2C1CC1 | 0.06 (≈ 0.163 µM) | 0.004 (≈ 0.0109 µM) | 5.80 | 6.70 | 0.25 (≈ 0.679 µM) | > 100 | 
O=c1[nH]sc2c1c(=O)c1cc(F)c(-c3ccccc3F)cc1n2C1CC1 | 0.125 (≈ 0.337 µM) | 0.015 (≈ 0.0405 µM) |  |  | 8 (≈ 21.6 µM) | > 100 | 
CO/N=C1\CN(c2nc3c(cc2F)c(=O)c(C(=O)O)cn3C2CC2)CC1CN (stereo not given) [GEMIFLOXACIN] | 0.015 (≈ 0.0385 µM) | 0.03 (≈ 0.077 µM) | 6.52 | 6.30 | 2 (≈ 5.14 µM) | 46 | 
COc1ccc(-c2cc3c(cc2F)c(=O)c2c(=O)[nH]sc2n3C2CC2)cc1 | 0.125 (≈ 0.327 µM) | 0.015 (≈ 0.0392 µM) |  |  | 2 (≈ 5.23 µM) | 91 | 
NCc1cccc(-c2cc3c(cc2F)c(=O)c2c(=O)[nH]sc2n3C2CC2)c1 | 0.015 (≈ 0.0393 µM) | 0.015 (≈ 0.0393 µM) | 6.70 | 7.00 | 2 (≈ 5.24 µM) | 8 | 
COc1c(N2C[C@@H]3CCCN[C@@H]3C2)c(F)cc2c(=O)c(C(=O)O)cn(C3CC3)c12 [MOXIFLOXACIN] | 0.015 (≈ 0.0374 µM) | 0.06 (≈ 0.149 µM) |  |  | 2 (≈ 4.98 µM) | > 100 | 
